Results as given in ChEMBL document CHEMBL1128689, “Vinyl sulfones as mechanism-based cysteine protease inhibitors” (J Med Chem, 1995).
pKi: −log10 of the molar value.

Experiments:
Procathepsin L [1] = target: T1, Procathepsin L (Homo sapiens, UniProt P07711); assay: Compound is evaluated for inhibitory potency against cathepsin L
Procedure, shortened: (§1)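 Fluorescence increase (ex 380, em 450 nm) followed 5 min or to ≤1% activity. kobs by first-order fit at ≥6 inhibitor levels near Ki, fit to saturation equation; Ki = Ki app/(1+[S]/Km); duplicates.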
Target sequence in this assay (P07711 whole entry): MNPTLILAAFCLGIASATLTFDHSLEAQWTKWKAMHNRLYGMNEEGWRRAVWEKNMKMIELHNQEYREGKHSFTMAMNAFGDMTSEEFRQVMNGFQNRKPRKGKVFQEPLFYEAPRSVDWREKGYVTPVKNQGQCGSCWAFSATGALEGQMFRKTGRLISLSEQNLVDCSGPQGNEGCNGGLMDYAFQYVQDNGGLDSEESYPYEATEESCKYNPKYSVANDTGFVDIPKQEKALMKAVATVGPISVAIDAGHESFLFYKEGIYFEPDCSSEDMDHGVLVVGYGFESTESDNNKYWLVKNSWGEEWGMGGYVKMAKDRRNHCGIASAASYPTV

Cathepsin S [2] = target: T2, Cathepsin S (Homo sapiens, UniProt P25774); assay: Compound is evaluated for inhibitory potency against cathepsin S
Procedure, shortened: (§2)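 Fluorescence ex 380/em 450 nm, 5 min or to ≤1% activity. kobs from first-order fits, ≥6 inhibitor levels near Ki, fit to saturation equation; Ki corrected by 1+[S]/Km; duplicates.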
Target sequence in this assay (P25774 whole entry): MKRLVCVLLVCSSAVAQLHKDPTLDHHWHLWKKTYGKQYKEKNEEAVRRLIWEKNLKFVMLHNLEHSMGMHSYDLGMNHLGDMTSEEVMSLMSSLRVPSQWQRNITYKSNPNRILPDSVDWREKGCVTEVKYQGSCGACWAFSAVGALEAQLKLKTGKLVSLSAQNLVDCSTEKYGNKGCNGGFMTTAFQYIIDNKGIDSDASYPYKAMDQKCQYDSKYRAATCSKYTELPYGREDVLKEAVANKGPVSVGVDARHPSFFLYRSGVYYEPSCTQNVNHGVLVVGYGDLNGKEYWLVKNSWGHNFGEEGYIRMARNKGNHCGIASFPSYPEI

Cathepsin K = target: T3, Cathepsin K (Homo sapiens, UniProt P43235); assay: Compound is evaluated for inhibitory potency against cathepsin O2
T3 sequence (P43235 whole entry): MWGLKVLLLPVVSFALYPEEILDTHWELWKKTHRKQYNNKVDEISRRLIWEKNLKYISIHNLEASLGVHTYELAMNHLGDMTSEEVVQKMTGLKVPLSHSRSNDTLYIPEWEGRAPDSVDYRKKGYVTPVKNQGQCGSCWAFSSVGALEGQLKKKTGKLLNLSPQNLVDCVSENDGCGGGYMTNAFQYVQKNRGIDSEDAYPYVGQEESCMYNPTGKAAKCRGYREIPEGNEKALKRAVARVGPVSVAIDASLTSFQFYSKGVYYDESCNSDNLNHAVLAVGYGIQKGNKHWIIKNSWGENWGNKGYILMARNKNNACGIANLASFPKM
Procedure, shortened: (§3)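 Read at ex 380/em 450 nm for 5 min. Progress curves fit first-order for kobs at ≥6 inhibitor concentrations; kinact and Ki app from saturation fit, Ki corrected for substrate; ratio also from double-reciprocal slope; duplicates.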

Cathepsin S [3] = target: T2, Cathepsin S; assay: Compound is evaluated for inhibition kinetic constant Kinact for the cathepsin S; procedure, shortened: as §2
Target sequence in this assay (P25774 115-331 limits assumed): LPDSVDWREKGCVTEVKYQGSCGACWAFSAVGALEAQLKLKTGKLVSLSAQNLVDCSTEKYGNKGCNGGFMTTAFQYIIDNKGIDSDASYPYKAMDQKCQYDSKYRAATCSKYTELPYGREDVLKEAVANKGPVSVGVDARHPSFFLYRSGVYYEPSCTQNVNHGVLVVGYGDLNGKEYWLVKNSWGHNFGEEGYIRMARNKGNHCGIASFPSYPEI

[4] = target: T4, Cathepsin K (Homo sapiens) (UniProt P43235); assay: Compound is evaluated for inhibition kinetic constant Kinact for the cathepsin O2; procedure, shortened: as §3
T4 sequence (whole entry): T3 sequence (P43235 whole entry)

[5] = target: Cruzipain (Trypanosoma cruzi) (UniProt P25779); assay: Ratio of inhibition kinetic constants kinact and Ki against Cruzaine
Sequence of Cruzipain (Trypanosoma cruzi) (P25779 123-467 limits assumed): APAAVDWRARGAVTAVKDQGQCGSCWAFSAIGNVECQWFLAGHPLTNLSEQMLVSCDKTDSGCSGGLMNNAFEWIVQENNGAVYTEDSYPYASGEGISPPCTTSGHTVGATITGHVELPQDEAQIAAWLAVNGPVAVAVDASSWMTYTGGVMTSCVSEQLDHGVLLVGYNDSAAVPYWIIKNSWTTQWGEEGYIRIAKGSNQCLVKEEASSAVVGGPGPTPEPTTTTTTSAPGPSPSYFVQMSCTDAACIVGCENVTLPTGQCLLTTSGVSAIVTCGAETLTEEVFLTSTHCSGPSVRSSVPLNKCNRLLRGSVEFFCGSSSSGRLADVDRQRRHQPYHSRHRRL
Procedure, shortened: (§4)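 Enzyme (~1-5 nM) starts the reaction with substrate and inhibitor present. Fluorescence ex 380/em 450 nm for 5 min. kobs from first-order fits at ≥6 inhibitor concentrations; Ki app corrected by 1+[S]/Km; second-order constant from 1/kobs vs 1/[I] slope; duplicates.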

Cathepsin B [6] = target: T5, Cathepsin B (Homo sapiens, UniProt P07858); assay: Ratio of inhibition kinetic constants kirr and Ki against Cathepsin B
Procedure, shortened: (§5)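 Cathepsin B, ~5-10 nM, added to 50 mM phosphate pH 6.0, 2.5 mM EDTA, 2.5 mM DTT, 50 μM Z-Arg-Arg-AMC (Km 190 μM), DMF <1%, 25 °C. Fluorescence ex 380/em 450 nm over 5 min. kobs by first-order fit at ≥6 inhibitor concentrations; kirr and Ki app from saturation fit, Ki = Ki app/(1+[S]/Km); kirr/Ki also from 1/kobs vs 1/[I]; duplicates.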

Cathepsin S [7] = target: T2, Cathepsin S; assay: Ratio of inhibition kinetic constants kinact and Ki against Cathepsin S; procedure, shortened: as §2
Target sequence in this assay (P25774 115-331 limits assumed): as the sequence (P25774 115-331 limits assumed) above

Cathepsin B [8] = target: T5, Cathepsin B; assay: Compound is evaluated for inhibitory potency against cathepsin B; procedure, shortened: as §5
Cathepsin B [9] = target: T5, Cathepsin B; assay: Compound is evaluated for inhibition kinetic constant Kirr for the cathepsin B; procedure, shortened: as §5
Procathepsin L [10] = target: T1, Procathepsin L; assay: Compound is evaluated for inhibition kinetic constant Kinact for the cathepsin L; procedure, shortened: as §1
Target sequence in this assay (P07711 114-333 limits assumed): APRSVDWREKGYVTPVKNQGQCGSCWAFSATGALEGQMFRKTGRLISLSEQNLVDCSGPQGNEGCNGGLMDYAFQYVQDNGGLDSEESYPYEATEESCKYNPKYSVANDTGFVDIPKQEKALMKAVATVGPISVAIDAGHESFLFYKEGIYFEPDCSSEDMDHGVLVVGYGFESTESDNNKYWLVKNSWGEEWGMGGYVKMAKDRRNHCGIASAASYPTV

Procathepsin L [11] = target: T1, Procathepsin L; assay: Ratio of inhibition kinetic constants kinact and Ki against Cathepsin L; procedure, shortened: as §1
Target sequence in this assay (P07711 114-333 limits assumed): as above

[12] = target: Cruzipain (Trypanosoma cruzi) (UniProt P25779); assay: Compound is evaluated for inhibition kinetic constant Kinact for the Cruzaine; procedure, shortened: as §4
Cruzipain = Cruzipain (Trypanosoma cruzi, UniProt P25779); assay: Compound is evaluated for inhibitory potency against Cruzaine; procedure, shortened: as §4
Sequence of Cruzipain (P25779 whole entry): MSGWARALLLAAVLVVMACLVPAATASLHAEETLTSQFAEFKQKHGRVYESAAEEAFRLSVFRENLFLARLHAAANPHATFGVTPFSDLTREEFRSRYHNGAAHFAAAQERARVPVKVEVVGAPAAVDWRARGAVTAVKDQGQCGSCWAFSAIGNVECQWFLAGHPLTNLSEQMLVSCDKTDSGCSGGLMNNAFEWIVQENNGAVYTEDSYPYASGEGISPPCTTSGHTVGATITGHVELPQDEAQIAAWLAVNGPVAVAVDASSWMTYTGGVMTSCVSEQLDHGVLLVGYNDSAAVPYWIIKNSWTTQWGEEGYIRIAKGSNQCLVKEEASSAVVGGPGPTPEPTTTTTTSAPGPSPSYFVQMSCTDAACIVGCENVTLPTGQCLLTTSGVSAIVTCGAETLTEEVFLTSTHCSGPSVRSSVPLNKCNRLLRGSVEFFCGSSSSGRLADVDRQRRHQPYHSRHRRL

[13] = target: T4, Cathepsin K (Homo sapiens); assay: Ratio of inhibition kinetic constants kinact and Ki against Cathepsin O2; procedure, shortened: as §3
[14] = target: Cruzipain (Trypanosoma cruzi) (UniProt P25779); assay: Compound is evaluated for inhibition kinetic constant (kobs/[I], 1/M.1/s) for Cruzaine; procedure, shortened: as §4
Cathepsin B [15] = target: T5, Cathepsin B; assay: Compound is evaluated for inhibition kinetic constant (kobs/[I], 1/M.s) for cathepsin B; procedure, shortened: as §5
[16] = target: T4, Cathepsin K (Homo sapiens); assay: Compound is evaluated for inhibition kinetic constant (kobs/[I], 1/M.1/s) for cathepsin O2; procedure, shortened: as §3
Procathepsin L [17] = target: T1, Procathepsin L; assay: Compound is evaluated for inhibition kinetic constant (kobs/[I], 1/M.1/s) for cathepsin L; procedure, shortened: as §1
Target sequence in this assay (P07711 114-333 limits assumed): as the sequence (P07711 114-333 limits assumed) above

Cathepsin S [18] = target: T2, Cathepsin S; assay: Compound is evaluated for inhibition kinetic constant (kobs/[I], 1/M.1/s) for cathepsin S; procedure, shortened: as §2
Target sequence in this assay (P25774 115-331 limits assumed): as the sequence (P25774 115-331 limits assumed) above

[19] = target: T6, Calpain-2 catalytic subunit (Homo sapiens) (UniProt P17655); assay: Compound is evaluated for inhibition kinetic constant (kobs/[I], 1/M.1/s) for Calpain 2
T6 sequence (whole entry): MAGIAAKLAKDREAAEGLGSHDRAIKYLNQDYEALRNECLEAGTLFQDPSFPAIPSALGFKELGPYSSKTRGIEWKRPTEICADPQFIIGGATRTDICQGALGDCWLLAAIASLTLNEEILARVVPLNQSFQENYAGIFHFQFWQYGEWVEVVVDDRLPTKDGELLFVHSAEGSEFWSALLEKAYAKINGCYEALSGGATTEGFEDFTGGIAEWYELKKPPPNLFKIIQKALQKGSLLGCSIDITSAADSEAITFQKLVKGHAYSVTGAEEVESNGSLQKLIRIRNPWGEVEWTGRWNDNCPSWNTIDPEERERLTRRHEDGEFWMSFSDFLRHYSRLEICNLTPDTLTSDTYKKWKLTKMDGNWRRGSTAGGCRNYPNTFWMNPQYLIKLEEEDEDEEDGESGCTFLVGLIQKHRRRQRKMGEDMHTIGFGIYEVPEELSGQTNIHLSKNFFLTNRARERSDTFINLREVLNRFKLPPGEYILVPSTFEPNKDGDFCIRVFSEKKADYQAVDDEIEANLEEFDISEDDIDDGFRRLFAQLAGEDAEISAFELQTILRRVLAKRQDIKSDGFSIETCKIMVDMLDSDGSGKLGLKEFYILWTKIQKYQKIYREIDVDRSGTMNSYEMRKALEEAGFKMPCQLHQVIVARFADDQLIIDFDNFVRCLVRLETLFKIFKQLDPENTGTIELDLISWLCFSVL
Procedure, shortened: (§6)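 Enzyme ~20 nM is added last to substrate plus inhibitor at 25 °C. Fluorescence ex 380/em 450 nm for 5 min or until ≤1% activity. Progress curves fit first-order to kobs; reported as kobs/[I]; duplicate runs.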

[20] = target: T7, Calpain-1 catalytic subunit (Homo sapiens) (UniProt P07384); assay: Compound is evaluated for inhibition kinetic constant (kobs/[I], 1/M.1/s) for calpain 1; procedure, shortened: as §6
T7 sequence (whole entry): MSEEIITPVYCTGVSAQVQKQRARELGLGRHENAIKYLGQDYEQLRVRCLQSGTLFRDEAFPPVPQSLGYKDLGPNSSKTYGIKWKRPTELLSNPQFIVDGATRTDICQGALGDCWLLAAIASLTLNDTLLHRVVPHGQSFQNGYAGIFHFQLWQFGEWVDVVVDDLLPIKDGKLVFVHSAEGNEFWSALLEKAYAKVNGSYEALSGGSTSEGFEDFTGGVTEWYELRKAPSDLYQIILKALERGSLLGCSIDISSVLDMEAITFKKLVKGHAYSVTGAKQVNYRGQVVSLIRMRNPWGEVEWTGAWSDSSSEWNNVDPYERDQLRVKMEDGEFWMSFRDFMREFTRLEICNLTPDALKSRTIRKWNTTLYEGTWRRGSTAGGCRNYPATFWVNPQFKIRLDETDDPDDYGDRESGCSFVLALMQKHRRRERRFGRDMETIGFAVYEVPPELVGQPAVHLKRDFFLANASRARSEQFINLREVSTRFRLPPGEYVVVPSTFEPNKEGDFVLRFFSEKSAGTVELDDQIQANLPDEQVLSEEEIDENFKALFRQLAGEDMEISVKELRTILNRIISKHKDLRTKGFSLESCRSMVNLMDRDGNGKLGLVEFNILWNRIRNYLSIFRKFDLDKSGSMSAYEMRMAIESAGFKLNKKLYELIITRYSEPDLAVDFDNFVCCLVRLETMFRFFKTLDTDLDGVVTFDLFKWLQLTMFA

Row | pKi (Procathepsin L [1]) | pKi (Cathepsin S [2]) | K inact (Cathepsin S [3]) [s⁻¹] | Ratio [5] | pKi (Cathepsin B [8]) | kirr (Cathepsin B [9]) [s⁻¹] | K inact (Procathepsin L [10]) [s⁻¹] | K inact [12] [s⁻¹] | pKi (Cruzipain) | k obs / 1 [14] [M⁻¹ s⁻¹] | k obs / 1 (Cathepsin B [15]) [M⁻¹ s⁻¹] | k obs / 1 [16] [M⁻¹ s⁻¹] | k obs / 1 (Procathepsin L [17]) [M⁻¹ s⁻¹] | k obs / 1 [20] [M⁻¹ s⁻¹] | Structure (SMILES) | further results
1 | 6.14 | 8.23 | 0.16 | 620000 | 4.41 | 0.17 | 0.28 | 0.13 | 6.66 |  |  |  |  |  | CC(C)C[C@H](NC(=O)[C@H](CCc1ccccc1)N/C=C/S(=O)(=O)c1ccccc1)C(=O)NC(=O)NN1CCOCC1 | pKi (Cathepsin K): 6.64; K inact [4]: 0.17 s⁻¹; Ratio (Cathepsin B [6]): 4250; Ratio (Cathepsin S [7]): 2.63e+07; Ratio (Procathepsin L [11]): 387000; Ratio [13]: 773000
2 | 7.74 | 8.74 | 0.1 | 1.04e+06 | 6.82 | 0.061 | 0.14 | 0.046 | 7.32 |  |  |  |  |  | O=C(NC(=O)[C@H](Cc1ccc2ccccc2c1)NC(=O)[C@H](CCc1ccccc1)N/C=C/S(=O)(=O)c1ccc2ccccc2c1)NN1CCOCC1 | 
3 |  |  |  |  |  |  |  |  |  | 104000 | 0 | 22700 | 1.5e+06 | 8400 | CC(=O)N[C@@H](CC(C)C)C(=O)N[C@@H](CC(C)C)C(=O)N[C@@H](CCS(C)(=O)=O)C(=O)/C=C/S(=O)(=O)c1ccccc1 | k obs / 1 [19]: 24300 M⁻¹ s⁻¹

More lines, now with the values behind:

Row | Structure (SMILES) | pKi (Procathepsin L [1]) | pKi (Cathepsin S [2]) | K inact (Cathepsin S [3]) [s⁻¹] | Ratio [5] | pKi (Cathepsin B [8]) | kirr (Cathepsin B [9]) [s⁻¹] | K inact (Procathepsin L [10]) [s⁻¹] | K inact [12] [s⁻¹] | pKi (Cruzipain) | k obs / 1 [14] [M⁻¹ s⁻¹] | k obs / 1 (Cathepsin B [15]) [M⁻¹ s⁻¹] | k obs / 1 [16] [M⁻¹ s⁻¹] | k obs / 1 (Procathepsin L [17]) [M⁻¹ s⁻¹] | k obs / 1 [20] [M⁻¹ s⁻¹] | further results
4 | NCCCC[C@H](N/C=C/S(=O)(=O)c1ccccc1)C(=O)N[C@@H](Cc1ccccc1)C(=O)NC(=O)NN1CCOCC1 |  |  |  |  |  |  |  |  |  | 149000 | 11300 | 83300 | 220000 |  | k obs / 1 (Cathepsin S [18]): 1.07e+07 M⁻¹ s⁻¹
5 | CCCC[C@H](NC(=O)[C@H](CC(C)C)NC(=O)[C@H](CC(C)C)NC(C)=O)C(=O)/C=C/S(=O)(=O)c1ccccc1 |  |  |  |  |  |  |  |  |  | 133000 | 0 |  | 930000 | 6900 | k obs / 1 [19]: 7600 M⁻¹ s⁻¹
6 | O=C(NC(=O)[C@H](Cc1ccccc1)NC(=O)[C@H](CCc1ccccc1)N/C=C/S(=O)(=O)c1ccccc1)NN1CCOCC1 | 6.00 | 7.96 | 0.085 | 203000 | 4.96 | 0.17 | 0.24 | 0.072 | 6.44 |  |  |  |  |  | pKi (Cathepsin K): 4.52; K inact [4]: 0.31 s⁻¹; Ratio (Cathepsin B [6]): 16400; Ratio (Cathepsin S [7]): 7.7e+06; Ratio (Procathepsin L [11]): 224000; Ratio [13]: 10200
7 | CC(C)C[C@H](NC(=O)NN1CCOCC1)C(=O)N[C@@H](CC(C)C)C(=O)N[C@@H](Cc1ccc(O)cc1)C(=O)/C=C/S(=O)(=O)c1ccccc1 |  |  |  |  |  |  |  |  |  |  |  | 815 | 28700 | 10800 | k obs / 1 (Cathepsin S [18]): 25100 M⁻¹ s⁻¹
